From ChEMBL document CHEMBL1135746, “Structure-activity relationships of the antimalarial agent artemisinin. 7. Direct modification of (+)-artemisinin and in vivo antimalarial screening of new, potential preclinical antimalarial candidates” (J Med Chem, 2002)
≈ marks a conversion by molar mass, not a printed value. Where “and” joins values, the source holds several entries; their conditions need not be identical. Identical values can stand only once. Calls of active or inactive are those of the source. The rule behind the calls is not given here.

What was measured:
[1] = test system: Plasmodium berghei; experiment: Effective dose ED50 against Plasmodium berghei N in mice (Mus musculus) malaria model after peroral administration; type: functional
[2] = test system: Plasmodium berghei; experiment: (§1) Effective dose ED90 against Plasmodium berghei N in mice (Mus musculus) malaria model after peroral administration; type: functional; details: po
[3] = test system: Plasmodium berghei; experiment: (§2) Effective dose ED90 against Plasmodium berghei N in mice (Mus musculus) malaria model after subcutaneous administration; type: functional; details: Plasmodium berghei, sc; read-out: ED90
[4] = test system: Plasmodium berghei; experiment: Effective dose ED50 against Plasmodium berghei N in mice (Mus musculus) malaria model after subcutaneous administration; type: functional
[5] = test system: Plasmodium falciparum; experiment: Inhibitory activity against Plasmodium falciparum D6; type: functional, organism-based
Outline: (§3)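 Parasitized human red blood cells were used in short-term microtitre cultures. Compounds were dissolved in DMSO and diluted 400-fold in culture medium with plasma, giving a starting concentration of at least 12 500 ng/mL. Activity was measured as inhibition of parasite uptake of a radiolabelled nucleic acid precursor.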

[6] = test system: Plasmodium falciparum; experiment: Inhibitory activity against Plasmodium falciparum K1; type: functional, organism-based
[7] = test system: Plasmodium falciparum; experiment: Inhibitory activity against Plasmodium falciparum NF54; type: functional, organism-based
[8] = test system: Plasmodium falciparum; experiment: Inhibitory activity against Plasmodium falciparum W2; type: functional, organism-based; outline: as §3
[9] = test system: Plasmodium yoelii; experiment: Effective subcutaneous dose ED50 against Plasmodium yoelii sspNS; type: functional; details: sc
[10] = test system: Plasmodium yoelii; experiment: Effective dose ED90 against Plasmodium yoelii sspNS on subcutaneous dose; type: functional; details: sc
[11] = test system: Plasmodium berghei; experiment: as §2; type: functional; details: sc
Outline: (§4)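 Peters' 4-day test: two batches of five male random-bred Swiss albino mice (18-22 g) were inoculated i.v. with 2 × 10⁶ P. berghei N-parasitized RBC. Drug was given once daily for four consecutive days. Compounds were dissolved in DMSO, then diluted in water for subcutaneous or oral dosing. Parasitemia was read the day after the last treatment.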

[12] = test system: Plasmodium yoelii; experiment: Effective subcutaneous dose ED90 against Plasmodium yoelii sspNS; type: functional
[13] = test system: Plasmodium berghei; experiment: Effective dose ED90 against Plasmodium berghei N in mice (Mus musculus) malaria model after subcutaneous dose; details: sc
[14] = test system: Plasmodium berghei; experiment: Antimalarial activity in Plasmodium berghei infected mice (Mus musculus) at 8 mg/kg/day peroral dose; type: functional; details: route oral
Outline: (§5)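 CD-1 mice (16-18 g), quarantined 2 weeks, then infected with P. berghei (Thompson test). Treatment was given on days 3-5 postinfection. Subcutaneous dosing was a single injection; oral dosing was by gavage of a peanut-oil suspension. Groups of 5 mice were used. Survival was scored out of 5 and parasitemia was followed up to 60 days postinfection.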

[15] = test system: Plasmodium berghei; experiment: Antimalarial activity in Plasmodium berghei infected mice (Mus musculus) after 128 mg/kg/day subcutaneous dose; type: functional; outline: as §5
[16] = test system: Plasmodium berghei; experiment: Antimalarial activity in Plasmodium berghei infected mice (Mus musculus) at 32 mg/kg/day subcutaneous dose; type: functional; outline: as §5
[17] = test system: Plasmodium berghei; experiment: Antimalarial activity in Plasmodium berghei infected mice (Mus musculus) at 8 mg/kg/day subcutaneous dose; type: functional; outline: as §5
[18] = test system: Plasmodium berghei; experiment: Antimalarial activity in Plasmodium berghei infected mice (Mus musculus) at 128 mg/kg/day peroral dose; type: functional; details: route oral; outline: as §5
[19] = test system: Plasmodium berghei; experiment: Antimalarial activity in Plasmodium berghei infected mice (Mus musculus) at 32 mg/kg/day peroral dose; type: functional; details: route oral; outline: as §5
[20] = test system: Plasmodium yoelii; experiment: Percent suppression of Plasmodium […] NS infection in mice (Mus musculus) malaria model after 10 mg/kg peroral dose; type: functional; details: route oral
[21] = test system: Plasmodium berghei; experiment: Percent suppression of Plasmodium berghei N infection in mice (Mus musculus) malaria model after peroral dose; type: functional
[22] = test system: Plasmodium yoelii; experiment: Effective dose against Plasmodium yoelii NS after 10 mg/kg peroral dose in mice (Mus musculus) malaria model; Not active; type: functional, organism-based; parameters: dose 10 mg/kg
[23] = test system: Plasmodium berghei; experiment: Effective dose against Plasmodium berghei N in mice (Mus musculus) malaria model after peroral administration; type: functional; details: po
[24] = test system: Plasmodium berghei; experiment: Effective dose Plasmodium berghei N in mice (Mus musculus) malaria model after subcutaneous administration; type: functional; details: sc; outline: as §4
[25] = test system: Plasmodium berghei; experiment: Effective dose ED50 against Plasmodium berghei N and Plasmodium species infected mice (Mus musculus) after peroral dose; type: functional; details: po; outline: as §4
[26] = test system: Plasmodium berghei; experiment: as §1; type: functional; details: po; outline: as §4; remark: listed apart in the source
[27] = test system: Plasmodium berghei; experiment: Effective dose against Plasmodium berghei N in mice (Mus musculus) malaria model after subcutaneous administration; type: functional; details: sc; outline: as §4
[28] = test system: Plasmodium berghei; experiment: Antimalarial activity against Plasmodium berghei infected mice (Mus musculus) at 32 mg/kg/day subcutaneous dose; type: functional; outline: as §5
[29] = Plasmodium berghei, po, read-out: ED50
[30] = Plasmodium berghei, sc, read-out: ED50

Row | SMILES | ED50 [1, 29] | ED90 [3] | ED50 [4, 30] | IC50 [5] | IC50 [8] | ED50 [9] | Activity [14] | Activity [15] | Activity [16] | Activity [17] | Activity [18] | Activity [19] | also measured
1 | C[C@@H]1CC[C@H]2[C@@H](CCCc3cccc(F)c3)CO[C@@H]3OC4(C)CC[C@@H]1[C@]32OO4 (single isomer, unassigned) | 0.9 mg/kg | 0.85 mg/kg | 0.46 mg/kg | 0.00828 µg/mL (≈ 0.0212 µM) | 0.0268 µg/mL (≈ 0.0687 µM) | 0.58 mg/kg |  |  |  |  |  |  | ED90 [2]: 3.4 mg/kg; IC50 [6]: 0.0116 µg/mL (≈ 0.0296 µM); IC50 [7]: 0.0418 µg/mL (≈ 0.107 µM); ED90 [10]: 1 mg/kg
2 | CCN(CC)CCCC(C)Nc1ccnc2cc(Cl)ccc12 (centres undefined) [CHLOROQUINE] |  | 3 mg/kg | 1.5 mg/kg |  |  | 1.6 mg/kg |  |  |  |  |  |  | ED90 [11]: 3.4 mg/kg; ED90 ([12]; Plasmodium yoelii, sc, read-out: ED90): 28 mg/kg; ED90 [13]: 1.8 mg/kg
3 | C[C@@H]1CC[C@H]2[C@@H](CCCc3ccc(F)cc3)CO[C@@H]3OC4(C)CC[C@@H]1[C@]32OO4 (single isomer, unassigned) |  |  |  |  |  |  | 1 | 5 | 5 | 0 | 5 | 5 | 
4 | COc1ccc(CCC[C@H]2CO[C@@H]3OC4(C)CC[C@H]5[C@H](C)CC[C@@H]2[C@@]35OO4)cc1 (single isomer, unassigned) |  |  |  |  |  |  | 0 | 5 | 5 | 0 | 5 | 5 | 
5 | C[C@@H]1CC[C@H]2[C@@H](CCCC(F)(F)F)CO[C@@H]3OC4(C)CC[C@@H]1[C@]32OO4 (single isomer, unassigned) |  |  |  | 0.0125 µg/mL (≈ 0.0342 µM) | 0.00887 µg/mL (≈ 0.0243 µM) |  |  |  |  |  |  |  | Activity [20]: 0.3%; Activity [21]: 6.5%; NA [22]: inactive; ED50 [23]: > 10 mg/kg; ED90 [23]: > 10 mg/kg
6 | CCCC[C@H]1CO[C@@H]2O[C@]3(C)CC[C@H]4[C@H](C)CC[C@@H]1[C@@]24OO3 |  |  |  |  |  |  | 0 | 5 | 5 | 5 |  | 2 | 
7 | C[C@@H]1CC[C@H]2[C@@H](CCCc3cccc(Cl)c3)CO[C@@H]3OC4(C)CC[C@@H]1[C@]32OO4 (single isomer, unassigned) | 2 mg/kg | 0.9 mg/kg | 0.5 mg/kg | 0.00755 µg/mL (≈ 0.0186 µM) | 0.0216 µg/mL (≈ 0.0531 µM) | 0.6 mg/kg |  |  |  |  |  |  | ED90 [2]: 8.3 mg/kg; IC50 [6]: 0.0101 µg/mL (≈ 0.0247 µM); IC50 [7]: 0.0183 µg/mL (≈ 0.0449 µM); ED90 [10]: 1 mg/kg
8 | C[C@H]1[C@H](OC(=O)CCC(=O)[O-])O[C@@H]2O[C@@]3(C)CC[C@H]4[C@H](C)CC[C@@H]1[C@@]24OO3.[Na+] [SODIUM ARESUNATE] | 2.4 mg/kg |  |  |  |  |  |  |  |  |  |  |  | ED50 [1]: 1.6 mg/kg; ED50 [24]: > 10 mg/kg; ED90 [25]: > 10 mg/kg; ED90 [26]: > 10 mg/kg; ED90 [27]: > 10 mg/kg; ED50 [4]: 0.8 mg/kg and 1.8 mg/kg
9 | C[C@@H]1CC[C@H]2[C@@H](CCCc3ccc(Cl)cc3)CO[C@@H]3OC4(C)CC[C@@H]1[C@]32OO4 (single isomer, unassigned) |  |  |  | 0.0019 µg/mL (≈ 0.00467 µM) | 0.0026 µg/mL (≈ 0.00639 µM) |  |  | 5 | 5 |  | 5 |  | Survival dose [28]: 5; ED90 [12]: 1
